Screening data: PubChem, several laboratories
T cruzi repl: inhibitors of intracellular T. cruzi growth, primary screen, luminescence, NIH3T3 host cells; 300,000 compounds, 1.4% hits; T. cruzi beta-gal in NIH3T3, 90 h; AID 1885, 2009; inhibition, % (concentration not given with the values);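 active means mean inhibition across valid replicates above about 55%, limit read from the data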;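 further: signal also drops with host cell toxicity which is not excluded here; higher percent means less beta-gal luminescence so fewer parasites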
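System – NIH/3T3 host cells with β-galactosidase reporter T. cruzi · Doses – single 50 nL compound addition per well in DMSO · Reagent – 5000 T. cruzi trypomastigotes/well · Medium – Low-serum DMEM with 2% FBS · Timing – ≥90 h infection period, 3 h prior cell attachment · Evaluation – parasite load inhibition, % · Technique – GalScreen luminescence, 60 min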
CSC inhib: cancer stem cell viability inhibitors, primary screen, luminescence; cancer stem cell-like cells viability; inhibition, % at 7.5 µM; 300,000 compounds, 1.1% hits; AID 2717, 2010; in the data active means inhibition above about 75%; tested in HMLE shEcad cells
Mdm2 MdmX PPI: inhibitors of human Mdm2-MdmX association, primary screen, cell-based, luminescence, split luciferase, SaOS-2, uHTS. AID 485346, 2010. 330,000 compounds, 3% hits. inhibition, % at 8 µM. SaOS-2 split-luciferase Mdm2/MdmX complementation. Protein Mdm4 (Homo sapiens) + E3 ubiquitin-protein ligase Mdm2 (Homo sapiens), …;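 active means inhibition of at least 50% at 8 µM in the primary screen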
Target sequence (O15151 whole entry, looked up): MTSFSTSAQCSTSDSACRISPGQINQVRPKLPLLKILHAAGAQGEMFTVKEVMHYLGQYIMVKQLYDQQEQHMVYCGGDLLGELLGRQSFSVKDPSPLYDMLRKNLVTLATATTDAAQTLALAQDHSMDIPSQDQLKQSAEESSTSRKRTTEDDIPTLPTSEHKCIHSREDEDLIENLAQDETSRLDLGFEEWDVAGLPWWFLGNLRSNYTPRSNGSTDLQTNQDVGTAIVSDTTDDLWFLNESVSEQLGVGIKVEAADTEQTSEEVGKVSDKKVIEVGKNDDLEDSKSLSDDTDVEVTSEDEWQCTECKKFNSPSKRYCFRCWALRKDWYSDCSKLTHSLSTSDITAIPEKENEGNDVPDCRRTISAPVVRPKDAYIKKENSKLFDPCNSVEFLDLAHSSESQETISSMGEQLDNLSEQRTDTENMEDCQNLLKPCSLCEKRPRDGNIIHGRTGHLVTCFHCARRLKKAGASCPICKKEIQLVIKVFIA
Target sequence (Q00987 whole entry, looked up): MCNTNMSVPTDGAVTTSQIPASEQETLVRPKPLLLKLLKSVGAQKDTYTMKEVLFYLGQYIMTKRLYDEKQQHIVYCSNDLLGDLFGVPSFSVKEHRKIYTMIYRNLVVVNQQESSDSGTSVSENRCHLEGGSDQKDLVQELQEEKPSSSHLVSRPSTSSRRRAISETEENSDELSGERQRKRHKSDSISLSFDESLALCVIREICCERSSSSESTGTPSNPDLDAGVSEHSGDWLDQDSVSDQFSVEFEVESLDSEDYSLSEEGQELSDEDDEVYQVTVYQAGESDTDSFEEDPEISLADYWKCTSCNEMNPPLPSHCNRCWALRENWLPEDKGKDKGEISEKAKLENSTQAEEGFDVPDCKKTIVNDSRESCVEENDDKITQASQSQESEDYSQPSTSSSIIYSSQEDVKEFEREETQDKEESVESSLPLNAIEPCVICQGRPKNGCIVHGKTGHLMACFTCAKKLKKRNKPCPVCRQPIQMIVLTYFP
Beta apoptosis: inhibitors of cytokine-induced beta cell apoptosis, primary screen, luminescence; AID 435005, 2010; protection from apoptosis, % (concentration not given with the values); INS-1E cytokine-induced death, ATP luminescence, 48 h; percent of positive-control rescue, neutral wells zero; 300,000 compounds, 0.8% hits;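 active means Every replicate reaches about 75%, or at least half do and their mean reaches it too, limit read from the data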;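 further: higher means more ATP so stronger rescue from cytokine killing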
Lmaj promast: Leishmania major promastigote growth inhibition, primary screen. Leishmania major promastigotes, resazurin fluorescence viability. inhibition, % at 10 µM. 200,000 compounds, 9% hits. AID 1063, 2008; in the data active means inhibition above about 50%;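 further: promastigotes grown with compound for 44 hours at 28 °C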
SKKanGAS inh: S. pyogenes SKKanGAS growth inhibitors in kanamycin, primary screen, streptokinase expression inhibitor project, SKKanGAS strain, BacTiter-Glo luminescence; 300,000 compounds, 1.3% hits; AID 1662, 2009; 6 h; inhibition, % at 7.5 µM;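 active means mean replicate score, as percent of positive control median, at least 50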;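 further: strain carries kanamycin resistance gene driven by streptokinase promoter and grows in 40 µg/ml kanamycin; loss of luminescence reflects streptokinase promoter inhibition or plain growth inhibition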
Mdm2 MdmX conf: Mdm2-MdmX complex disruptors, retested hits, confirmation, luminescence, single concentration | shares compounds with Mdm2 MdmX PPI | Mdm2-MdmX binding, luminescent assay | inhibition, % at 8 µM | 10,000 compounds, 55% hits | AID 489028, 2010; in the data active means inhibition above about 40%
FLuc counter: full-length luciferase signal inhibition, confirmation, counter-screen for Mdm2/MdmX interaction inhibitor project, cell-based, single concentration, SaOS-2 | 6,200 compounds, 77% hits | inhibition, % at 8 µM | SaOS-2 full-length luciferase counterscreen, luminescence | shares compounds with Mdm2 MdmX PPI;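 active means mean inhibition at 8 µM reaching about 37%, which flags the compound as non-specific, limit read from the data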;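 further: p53-null SaOS-2 cells with luciferase driven by a doxycycline-inducible promoter; compound on cells about two nights before reading with doxycycline added after day one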
Hits are given with their value; . = inactive; / = no result shown; + = active, no number. A selection: hits, their analogues and other compounds. The true share with any hit is near 9.4%.

SMILES	T cruzi repl	CSC inhib	Mdm2 MdmX PPI	Beta apoptosis	Lmaj promast	SKKanGAS inh	Mdm2 MdmX conf	FLuc counter
COc1ccc(CCNC(=O)c2cc3c(=O)n4cccc(C)c4nc3n(Cc3ccco3)c2=N)cc1OC	.	.	100.3	105.0	/	.	95.5	.
CNC(=O)c1ccc(-c2sc3nc(N4CCOCC4)c4c(c3c2N)CC(C)(C)OC4)o1	.	.	61.0	.	.	.	.	/
CSCCC(NC(=O)c1cccc([N+](=O)[O-])c1)C(=O)OCC(=O)N1CCCC1=O (stereo not given)	.	.	.	.	/	.	/	/
O=C1C=C(c2cc3ccccc3s2)CCC1	.	.	.	.	/	.	/	/
CN1CCN(C(c2cccc(Cl)c2)c2ccccc2Cl)CC1 (stereo not given)	.	.	55	.	98	.	44	65
CN1CCN(C(c2ccc(Cl)cc2)c2cc(Cl)c3cccnc3c2O)CC1 (stereo not given)	.	.	72.8	.	/	101.0	71.5	37.8
O=C(c1ccccc1)c1cc([N+](=O)[O-])ccc1N1CCCC1	.	.	.	.	.	.	/	/
Cc1ccccc1NC(=S)NCCC(c1ccccc1)c1ccccc1	.	.	.	.	.	.	/	/
C=CCn1c(C)cc(C(=O)CN2NS(=O)(=O)c3ccccc3C2=O)c1C	.	.	64	.	.	.	.	/
C=CCC[C@H](Cc1ccc(F)cc1)C(=O)OC[C@H](Cc1c[nH]c2ccccc12)NC(=O)[C@@H](CC=C)CC(=O)N[C@H](CO)Cc1ccccc1	/	.	84.5	.	/	/	.	/
Cc1ccc(CN=C(N)Nc2nc(C)cc(C)n2)cc1	.	.	68.4	.	.	.	59.4	63.4
C[C@]12CCC3C(CC[C@H]4CCCC[C@]34C)C1CC[C@@]2(O)CNCCO (stereo not given in full)	.	.	98	.	/	.	79	42
Cc1oc(-c2ccccc2Cl)nc1CS(=O)(=O)CC(=O)NC1CCCC1	.	.	.	.	/	.	/	/
Cn1c(-c2ccccc2)cc2onc(-c3ccccc3)c2c1=O	/	.	62	.	/	/	.	113
CCOc1cccc(/C=N/Nc2ccc(S(=O)(=O)N(CC)CC)cn2)c1O	.	117	81	117	82	91	85	55
O=C(CN1CCN(S(=O)(=O)c2cccc(Br)c2)CC1)N1CCCCC1	/	/	.	.	/	/	/	/
O=C(CSc1nnc(-c2ccccc2)o1)Nc1ccccc1F	.	.	.	.	.	.	/	/
Cc1ccc(-c2c(C)sc3ncn(CC(=O)N4CCOCC4)c(=O)c23)cc1C	.	.	.	.	/	.	/	/
COC(=O)c1cc(Br)ccc1NC(=O)CSCc1c(C)noc1C	/	.	.	.	/	/	/	/
CCCCn1c(SCc2c(C)noc2C)nc2cc(S(N)(=O)=O)ccc21	.	.	75	.	.	.	60	62
CCOc1cccc(/C=N/NC(=O)c2ccc3c(c2)OCCO3)c1O	.	.	56	92	/	95	43	45
CC1CCc2nc(NC(=O)C3COc4ccccc4O3)sc2C1 (stereo not given)	.	.	52	.	.	.	77	+
COc1cc(O)c(C(CCN2CCOCC2)c2ccc3c(c2)OCO3)c(OC)c1 (stereo not given)	.	.	.	.	/	.	/	/
COc1cc(C#Cc2c(-c3cncn3C)n(C)c3ccc(-c4ccc(CN5CCOCC5)cc4)cc23)cc(OC)c1	/	/	69.7	.	/	/	.	/
O=C1[C@H]2[C@@H](c3ccc(F)cc3)N3C(=O)N(c4ccc(Br)cc4)C(=O)[C@@]3(Cc3ccc(Cl)cc3)[C@H]2C(=O)N1C1CCCCC1	.	.	85	.	/	.	94	.
O=C(COC(=O)CSc1ccc([N+](=O)[O-])cc1)NCCCc1ccccc1	.	/	.	.	/	.	/	/
Cc1ccc(Nc2c(N)c(=O)oc3ccccc23)cc1	.	.	58	.	73	.	.	/
